Sampled rows, rich in hits. Any-hit rate of the full collection: about 2%.
HSP90 refold inh = blocks HSP90-mediated luciferase refolding in reticulocyte lysate; Rabbit reticulocyte lysate, luciferase refolding luminescence, 3 h; inhibition, % at 5.6 µM; 290,000 tested, 0.91% active; AID 1789;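 active = inhibition above the screen-wide mean plus 3 SD, computed separately per campaign, cut at about 16% in these data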;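 also: inhibitors lower the luminescence because luciferase stays unfolded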
PPC-1+TRAIL kill = PPC-1 cancer cell killing with TRAIL present; AID 1443; PPC-1 cells + TRAIL, ATPLite viability luminescence; 220,000 tested, 0.41% active; cell killing (% activity), % at 4 µM or 5 µM;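 active = cell killing above 50% in the first pass at 4 µM, then a duplicate retest at 5 µM averaging 50% or more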
C8 TRAIL sens = sensitizes caspase-8 expressing cells to TRAIL. NB7+C8 cells + TRAIL, ATPlite viability luminescence. inhibition (viability loss, TRAIL sensitization), % at 10 µM. 360,000 tested, 1% active. AID 624354;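 active = compounds causing at least 50% loss of cell viability in the single-dose screen, relative to plate controls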
FLuc act counter = firefly luciferase counter-screen for stimulation assays; AID 1027; ATPlite luciferase biochemical, luminescence, 10 min; 0 = ATP-free wells, 1 = DMSO control; P08659; activation factor at 10 µM; 200,000 tested, under 10 active;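 active = luciferase activation factor, scaled between plate controls, of at least 2 with compound at 10 µM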
Target sequence (P08659 whole entry, looked up): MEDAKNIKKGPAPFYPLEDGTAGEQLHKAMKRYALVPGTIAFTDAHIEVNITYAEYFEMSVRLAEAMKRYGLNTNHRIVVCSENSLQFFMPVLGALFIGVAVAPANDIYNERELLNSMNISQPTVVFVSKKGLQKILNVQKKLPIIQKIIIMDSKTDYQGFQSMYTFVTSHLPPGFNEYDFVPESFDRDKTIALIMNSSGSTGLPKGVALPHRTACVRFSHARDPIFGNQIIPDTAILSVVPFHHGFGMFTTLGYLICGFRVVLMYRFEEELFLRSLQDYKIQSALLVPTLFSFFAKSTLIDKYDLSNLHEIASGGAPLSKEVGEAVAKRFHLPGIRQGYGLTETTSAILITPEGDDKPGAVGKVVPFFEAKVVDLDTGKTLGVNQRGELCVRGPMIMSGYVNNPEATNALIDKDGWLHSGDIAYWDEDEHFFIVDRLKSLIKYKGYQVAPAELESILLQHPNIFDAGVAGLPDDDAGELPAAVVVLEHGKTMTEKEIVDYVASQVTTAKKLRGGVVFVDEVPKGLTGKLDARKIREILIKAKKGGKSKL
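test system = cell-free luciferase reagent | medium = PBS as buffer for the ATP substrate | dosing = test compounds dosed from 2 mM stocks in 100% DMSO | incubation = 10 min at ambient temperature | detection = luminescence measurement of luciferase light output | benchmarks = low control with PBS replacing ATP, high control enzyme plus ATP without compound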
FLuc inh counter = inhibits firefly luciferase, flagging false hits in luciferase inhibition screens; P08659; ATPLite firefly luciferase biochemical luminescence, 10 min; inhibition, % at 10 µM; 200,000 tested, 1.5% active; AID 1006;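 active = inhibition above about 50% when tested at 10 µM, limit read from the data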
Large screens that a line does not name were inactive.

CC(C)c1cc(C(=O)N/N=C/c2cccnc2)cs1	FLuc inh counter 64
CN1CCN(NC(=O)c2cn(-c3ccccc3)nc2-c2ccc(OC(F)F)cc2)CC1	none
COC(=O)c1cccc(NC(=O)/C=C/c2cccc([N+](=O)[O-])c2)c1	none
COC(=O)Cc1ccc2sc(-c3ccccc3)nc2c1	C8 TRAIL sens 63, FLuc inh counter 83
Cc1cccc(/C(N)=N/OC(=O)c2ccc(F)cc2)c1	FLuc inh counter 97
CCOC(=O)Cc1csc(NC(=S)NC(=O)c2ccc(Cl)cc2)n1	C8 TRAIL sens 50.9, FLuc inh counter 58.8
O=C(CCl)Nc1cccc(-c2cnc3ccccc3n2)c1	C8 TRAIL sens 94
CC(C)(C)c1ccc(C(=O)O/N=C(\N)Cc2cccs2)cc1	C8 TRAIL sens 94 (no result: HSP90 refold inh, PPC-1+TRAIL kill, FLuc act counter, FLuc inh counter)
CCCCCCCCCCCCCCCC(O)C[N+](C)(C)CCO (stereo unspecified)	C8 TRAIL sens 91.9 (no result: HSP90 refold inh, PPC-1+TRAIL kill, FLuc act counter, FLuc inh counter)
N/C(=N\OC(=O)c1ccc(Cl)cc1)c1ccc(Cl)cc1	C8 TRAIL sens 88
Cc1ccc(/C=N/Nc2ccccn2)s1	none (no result: PPC-1+TRAIL kill, FLuc act counter, FLuc inh counter)
COC(=O)c1cccc(NC(=O)/C=C/c2ccc([N+](=O)[O-])cc2)c1	C8 TRAIL sens 71
COc1ccc(C(=O)N/N=C/c2cccnc2)cc1	C8 TRAIL sens 52 (no result: PPC-1+TRAIL kill, FLuc act counter, FLuc inh counter)
CCCCCC(O)CCCC(=O)O (stereo unspecified)	none (no result: HSP90 refold inh, PPC-1+TRAIL kill, FLuc act counter, FLuc inh counter)
CC(NC(=O)Nc1nnc(C(F)(F)F)s1)(C(F)(F)F)C(F)(F)F	C8 TRAIL sens 51
CC(=O)Nc1ccc(S(=O)(=O)NC2(C(F)(F)F)C(=O)Nc3c2c(=O)[nH]c(=O)n3C)cc1 (stereo unspecified)	none
O=C(CSc1nnc2ccc(-c3ccc(Br)cc3)nn12)NCC1CCCO1 (stereo unspecified)	none (no result: HSP90 refold inh, PPC-1+TRAIL kill, FLuc act counter, FLuc inh counter)
COC(=O)c1ccc(/C=C(\C#N)c2ccccn2)cc1	C8 TRAIL sens 52.2, FLuc inh counter 73.1
CN(C)S(=O)(=O)c1ccc(-c2csc(N/N=C/c3ccc(O)cc3)n2)cc1	C8 TRAIL sens 85 (no result: FLuc act counter, FLuc inh counter)
CC(C)(C)c1ccc(C(CC(=O)O)NC(=O)C23CC4CC(CC(C4)C2)C3)cc1 (stereo unspecified)	none (no result: PPC-1+TRAIL kill, FLuc act counter, FLuc inh counter)
CC(C)Cn1c([N+](=O)[O-])nc2c1c(=O)[nH]c(=O)n2C	none (no result: FLuc act counter, FLuc inh counter)
O=[N+]([O-])c1ccc(-c2cnc3ccccc3n2)cc1	none (no result: PPC-1+TRAIL kill, FLuc act counter, FLuc inh counter)
Cc1ccc(S(=O)(=O)CCC(=O)OCCOc2ccc(Br)cc2)cc1	none (no result: HSP90 refold inh, PPC-1+TRAIL kill, FLuc act counter, FLuc inh counter)
O=C1C(C2=C(O)c3ccccc3C2=O)=Nc2ccccc21	C8 TRAIL sens 89
CCCCNC(=O)c1ccccc1NC(=O)CCC	none
CN(C)C(=O)C[C@@H]1C=C[C@@H](NC(=O)C2CCC2)[C@@H](CO)O1	none (no result: HSP90 refold inh, PPC-1+TRAIL kill, FLuc act counter, FLuc inh counter)
N#C/C(=C\c1ccc([N+](=O)[O-])cc1)c1ccccn1	none
Cc1ccc(/C=N/c2sc3c(c2C#N)CCC3)s1	FLuc inh counter 72
CC(O)Cn1c(N2CCCC2)nc2c1c(=O)[nH]c(=O)n2C (stereo unspecified)	none (no result: PPC-1+TRAIL kill, FLuc act counter, FLuc inh counter)
O=C1/C(=C/c2ccccc2)CN(C(=O)CCN2CCOCC2)C/C1=C\c1ccccc1	C8 TRAIL sens 56 (no result: HSP90 refold inh, PPC-1+TRAIL kill, FLuc act counter, FLuc inh counter)
O=C1CCC(=O)N1c1ccc(CSc2nc3ccccc3[nH]2)cc1	none
COc1ccc2nc(N=Nc3ccc(O)c4ccccc34)sc2c1	C8 TRAIL sens 54.9
COc1ccc(-c2cnnc(N/N=C/c3ccc(O)c(O)c3)n2)cc1	FLuc inh counter 85.3
O=C(O/N=C1\CCCc2ccccc21)c1cccs1	FLuc inh counter 91
Cc1ccc(F)c(S(=O)(=O)NC(=O)C2(C)CCN2C(=O)CCc2ccccc2)c1 (stereo unspecified)	none (no result: HSP90 refold inh, PPC-1+TRAIL kill, FLuc act counter, FLuc inh counter)
CC(=O)c1sc(NC(=O)c2cccc(C)c2)nc1C	FLuc inh counter 51
O=C(/C(C=Nc1ccc(F)cc1)=C(/O)c1ccco1)C(F)(F)F	FLuc inh counter 79
CCCCN(C=O)c1c(CC)nc2ccc(C(=O)N3CCN(c4ccccc4)CC3)cn12	none (no result: HSP90 refold inh, PPC-1+TRAIL kill, FLuc act counter, FLuc inh counter)
Cc1ccc(/C=N/OC(=O)c2nn(C)cc2Cl)cc1	FLuc inh counter 76.0 (no result: PPC-1+TRAIL kill)
Cc1nn(Cc2c(F)c(F)c(F)c(F)c2F)c(C)c1NC(=O)c1cccc(COc2ccc(Cl)cc2)c1	none

Screens: PubChem BioAssay, several laboratories
